# In PubChem BioAssay:
# The list shows a part of the results. Unmarked numbers belong to inactive results. Calls of active or inactive are those of the source.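 How the source made its calls, unless noted: active means mean activation over triplicate wells above the hit cutoff derived from the earlier primary screen (cut at about 11% in these data); inactive means the rest.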
# Tests used:
# [1] = tested on: DAF-12 nuclear receptor (Heterodera glycines), GAL4-LBD fusion; assay: H. glycines DAF-12 receptor agonists, confirmation, cell-based, luminescence, HEK293, GAL4-LBD fusion (AID 743050); details: HEK293 GAL4-hgDAF12 luciferase reporter, agonist mode; at 6.8 µM; active compounds read high; percent of butyrate response;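 further: 0% = DMSO low control and 100% = 2 mM sodium butyrate high control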
# [2] = target: Oxysterols receptor LXR-beta (Homo sapiens) (UniProt P55055); assay: LXR agonists, Gal4 luciferase reporter, confirmation, counter-screen for hgDAF-12 agonist project, cell-based, luminescence, HEK293, H. glycines campaign (AID 743051;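 active means mean activation of the triplicate above a set limit carried over from the primary screen, none filed active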); details: 24 h, at 6.8 µM, active compounds read high
# Chain of Oxysterols receptor LXR-beta (Homo sapiens) (P55055 whole entry, looked up, the tested form may be a part): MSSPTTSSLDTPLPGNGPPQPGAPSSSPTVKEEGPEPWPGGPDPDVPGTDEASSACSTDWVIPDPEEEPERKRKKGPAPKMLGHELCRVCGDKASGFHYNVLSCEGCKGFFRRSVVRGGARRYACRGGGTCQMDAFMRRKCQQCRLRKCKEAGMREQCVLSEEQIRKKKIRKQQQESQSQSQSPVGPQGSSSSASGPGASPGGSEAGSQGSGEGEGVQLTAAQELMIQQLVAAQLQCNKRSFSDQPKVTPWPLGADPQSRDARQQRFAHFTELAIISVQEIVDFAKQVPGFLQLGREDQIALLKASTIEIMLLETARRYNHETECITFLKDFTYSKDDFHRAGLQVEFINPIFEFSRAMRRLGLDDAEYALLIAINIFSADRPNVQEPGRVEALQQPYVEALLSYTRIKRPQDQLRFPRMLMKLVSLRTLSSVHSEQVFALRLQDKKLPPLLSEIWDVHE
# In short: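 Test system – Gal4-LXR luciferase reporter HEK293 cells · Dosing – single nominal test compound dose of 6.8 µM · Times – 24 h compound exposure at 37 °C, 5% CO2 · Detection – luciferase luminescence · Evaluation – % activation versus DMSO and positive controls · Benchmarks – DMSO low control · Repeats – triplicate wells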
# [3] = target: Galanin receptor type 2 (Homo sapiens) (UniProt O43603); assay: GALR2 antagonists, retest of hits, confirmation, cell-based (AID 866; in the data active means inhibition above about 27%;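 further: cells stimulated with galanin at about its EC80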); details: GALR2-expressing cells, antagonist mode, at 4 µM, active compounds read high
# Chain of Galanin receptor type 2 (Homo sapiens) (O43603 whole entry, looked up): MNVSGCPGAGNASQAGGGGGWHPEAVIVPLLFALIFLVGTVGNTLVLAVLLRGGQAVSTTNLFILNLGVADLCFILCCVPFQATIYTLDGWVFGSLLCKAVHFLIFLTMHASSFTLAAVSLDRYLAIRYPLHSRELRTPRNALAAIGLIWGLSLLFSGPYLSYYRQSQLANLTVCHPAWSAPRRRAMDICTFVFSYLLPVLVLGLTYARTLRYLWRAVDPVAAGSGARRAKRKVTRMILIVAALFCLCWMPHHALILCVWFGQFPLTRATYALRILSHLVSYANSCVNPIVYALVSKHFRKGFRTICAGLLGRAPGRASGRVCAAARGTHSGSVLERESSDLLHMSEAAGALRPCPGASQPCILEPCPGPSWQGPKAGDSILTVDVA
# [4] = inhibitors of NFAT-driven beta-lactamase reporter, confirmation, counter-screen for GALR2 antagonist project, CHO NFAT-bla cells, FRET readout (AID 867;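 active means inhibition above the mean inhibition across tested compounds plus 3 SD, cut at about 27% in these data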;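 further: 0% = 500 nM thapsigargin stimulated wells and 100% = unstimulated BSA only wells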); details: thapsigargin-stimulated, at 4.2 µM, active compounds read high
Compound,activation [1],activation [2] [%],inhibition [3],inhibition [4]
CC(C)n1c(=O)[nH]c2cc(C(=O)Nc3ccccc3)ccc21,5.08%,0.17,,
COc1ccc(NC(=O)Nc2ccc3nsnc3c2)cc1,13.8% (active),0.54,,
O=C(c1cnn2ccccc12)N1CCc2ccccc21,13.2% (active),0.43,,
c1ccc(-c2nnc(SCc3nc4ccccc4[nH]3)o2)cc1,,,13.7%,5.82%
CC(/C=N/NC(=O)c1cc(-c2ccc3ccccc3c2)n[nH]1)=C\c1ccco1,1.68%,0.14,,
Cc1cc(O)c(NC(=O)c2ccc(C)c([N+](=O)[O-])c2)cc1C,10%,0.55,,
O=[N+]([O-])c1cc(S(=O)(=O)N2CCCC2)ccc1NN=C1CCCC1,-0.65%,-0.04,,
O=C(NCCCN1CCOCC1)c1cc(-c2ccccc2F)no1,11.6% (active),0.17,,
CC(C)(C)c1ccc(/C=C/C(=O)Nc2ncccn2)cc1,14.8% (active),0.79,,
COc1ccc(C)cc1NC(=O)c1[nH]c(C)c(C(C)=O)c1C,,,22.8%,4.72%
Cc1ccsc1C(=O)N/N=C/c1ccc([N+](=O)[O-])cc1,15.8% (active),0.59,,
O=C(NN=Cc1ccc2c(c1)CCC2)c1ccccc1O,10.4%,0.3,,
O=C(Nc1cccc(O)c1)c1ccc(C(=O)c2ccccc2)o1,12.2% (active),0.51,,
O=C(NCCOc1ccccc1)c1ccccc1F,12.7% (active),0.64,,
O=C(CNC(=O)OCc1ccccc1)Oc1cc2oc(=O)cc(-c3ccccc3)c2cc1Cl,,,33.2% (active),37% (active)
Cc1ccn(-c2cccc(-n3ccc(C)n3)n2)n1,15.2% (active),0.61,,
Brc1ccc(C2CC(c3ccccc3)=Nc3ccccc3N2)cc1 (stereo unspecified),17.4% (active),0.65,,
CC(=O)Nc1ccc(-c2nc3ccccc3o2)cc1,17% (active),0.95,,
COc1ccc(NC(=S)N2N=CCC2c2ccccc2)cc1 (stereo unspecified),13.8% (active),0.76,,

Compound,activation [1],activation [2] [%],inhibition [3],inhibition [4]
COc1ccc(/C=C/C(=O)Nc2ccc(C34CC5CC(CC(O)(C5)C3)C4)cc2)cc1OC,,,43.6% (active),21.4%
Fc1ccccc1-c1cc2cc3c(cc2cn1)OCO3,18.4% (active),0.79,,
O=[N+]([O-])c1ccc2c(c1)Nc1nc3ccccc3nc1N2,25.8% (active),1.35,,
CN(C)S(=O)(=O)c1ccc2oc(SCC(=O)Nc3ccccc3F)nc2c1,15.5% (active),0.66,,
Cc1ccc2nc(-c3ccc(SCC(=O)Nc4cc(C)on4)nc3)[nH]c2c1,15.6% (active),0.54,,
FC(F)(F)c1cnc(Oc2ccccc2-c2nnc(-c3ccc(Cl)cc3)o2)c(Cl)c1,,,3.44%,8.76%
O=C(Nc1ncccc1O)c1ccc(S(=O)(=O)N2CCCC2)cc1,14.2% (active),0.03,,
Cc1cccc(NC(=S)NC(=O)c2ccc(Br)o2)c1,11.1% (active),0.48,,
O=C(/C=C/Sc1ncn[nH]1)c1ccc(Cl)cc1,,,50.7% (active),17%
COC(=O)N/N=C/c1cn(CCCOc2ccc(C)cc2)c2ccccc12,6.55%,0.17,,
Cc1cccc(N(CC(=O)Nc2ccc(-c3nc4ccc(C)cc4s3)cc2)S(C)(=O)=O)c1,19.8% (active),0.65,,
c1ccc(CN=C2Nc3ccccc3CS2)nc1,12.9% (active),0.55,,
COCC(C)NC(=O)c1ccc(Cl)c(Cl)c1 (stereo unspecified),,,10.6%,4.96%
Cc1cc(-c2n[nH]c(=S)n2/N=C/C(Br)=C/c2ccccc2)n[nH]1,,,44.1% (active),20.9%
O=C(NC(=S)NC1CCCCC1)c1ccc(Cl)cc1,11.3% (active),0.45,,
O=C(Nc1ccc2ccccc2c1[N+](=O)[O-])c1ccccc1,17.7% (active),0.89,,
CCOc1ccc(OCc2cccc(C(=O)N(CC)CC)c2)cc1,19.5% (active),0.78,,
Cc1cnc(C(=O)N2CCCC(C(=O)c3ccc(C(F)(F)F)cc3)C2)cn1 (stereo unspecified),4.5%,0.17,,
Fc1ccc2[nH]c3c(N4CCN(Cc5ccc6c(c5)OCO6)CC4)ncnc3c2c1,,,50.2% (active),24.3%
